Legend:
[1] = target: T1, 5-hydroxytryptamine receptor 2C (Homo sapiens, UniProt P28335); test: Displacement of [125I]DOI from human recombinant 5HT2C receptor expressed in HEK293 cells by scintillation counting; type: cell-based
T1 sequence (P28335 whole entry): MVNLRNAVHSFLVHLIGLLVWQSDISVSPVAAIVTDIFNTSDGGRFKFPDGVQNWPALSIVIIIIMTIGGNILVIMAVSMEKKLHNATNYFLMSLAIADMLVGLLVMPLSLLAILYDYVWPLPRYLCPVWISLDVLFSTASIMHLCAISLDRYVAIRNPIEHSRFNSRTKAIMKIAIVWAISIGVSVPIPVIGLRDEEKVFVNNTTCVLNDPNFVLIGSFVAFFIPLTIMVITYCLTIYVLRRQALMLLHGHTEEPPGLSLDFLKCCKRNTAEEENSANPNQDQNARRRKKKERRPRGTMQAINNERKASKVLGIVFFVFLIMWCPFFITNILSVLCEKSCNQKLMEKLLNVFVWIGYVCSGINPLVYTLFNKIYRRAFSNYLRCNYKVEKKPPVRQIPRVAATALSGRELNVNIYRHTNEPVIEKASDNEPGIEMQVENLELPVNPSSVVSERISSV
How it was run: (§1)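 Crude plasma membranes from HEK293 cells stably expressing the human receptor (5–25 μg protein), in 20 mM HEPES pH 7.4 with 10 mM MgCl2. Incubated with 0.5 nM [125I]DOI and test compound (1 pM–10 μM) for 1 h at room temperature; nonspecific binding defined with 10 μM cold DOI. Filtered, washed with ice-cold Tris buffer and scintillation counted in triplicate.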

[2] = target: 5-hydroxytryptamine receptor 2A (Homo sapiens, UniProt P28223); test: Displacement of [125I]DOI from human recombinant 5HT2A receptor expressed in HEK293 cells by scintillation counting; type: cell-based; how it was run: as §1
5-hydroxytryptamine receptor 2A, sequence (P28223 whole entry): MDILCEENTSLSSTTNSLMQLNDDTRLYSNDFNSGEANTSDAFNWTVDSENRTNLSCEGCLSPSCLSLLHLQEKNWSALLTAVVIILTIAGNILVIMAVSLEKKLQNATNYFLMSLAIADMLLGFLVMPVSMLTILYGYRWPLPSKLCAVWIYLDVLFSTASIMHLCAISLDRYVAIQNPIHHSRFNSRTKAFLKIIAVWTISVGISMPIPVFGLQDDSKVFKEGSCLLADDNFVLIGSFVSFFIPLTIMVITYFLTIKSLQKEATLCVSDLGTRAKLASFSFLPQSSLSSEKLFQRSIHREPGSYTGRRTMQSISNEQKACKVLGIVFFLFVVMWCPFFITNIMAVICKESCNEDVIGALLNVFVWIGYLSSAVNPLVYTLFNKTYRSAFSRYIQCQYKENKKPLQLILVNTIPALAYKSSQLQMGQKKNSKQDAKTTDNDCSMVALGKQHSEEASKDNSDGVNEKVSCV

[3] = target: T2, hERG (KCNH2) (Homo sapiens, UniProt Q12809); test: Inhibition of human ERG at 3 uM by patch clamp assay
T2 sequence (Q12809 whole entry): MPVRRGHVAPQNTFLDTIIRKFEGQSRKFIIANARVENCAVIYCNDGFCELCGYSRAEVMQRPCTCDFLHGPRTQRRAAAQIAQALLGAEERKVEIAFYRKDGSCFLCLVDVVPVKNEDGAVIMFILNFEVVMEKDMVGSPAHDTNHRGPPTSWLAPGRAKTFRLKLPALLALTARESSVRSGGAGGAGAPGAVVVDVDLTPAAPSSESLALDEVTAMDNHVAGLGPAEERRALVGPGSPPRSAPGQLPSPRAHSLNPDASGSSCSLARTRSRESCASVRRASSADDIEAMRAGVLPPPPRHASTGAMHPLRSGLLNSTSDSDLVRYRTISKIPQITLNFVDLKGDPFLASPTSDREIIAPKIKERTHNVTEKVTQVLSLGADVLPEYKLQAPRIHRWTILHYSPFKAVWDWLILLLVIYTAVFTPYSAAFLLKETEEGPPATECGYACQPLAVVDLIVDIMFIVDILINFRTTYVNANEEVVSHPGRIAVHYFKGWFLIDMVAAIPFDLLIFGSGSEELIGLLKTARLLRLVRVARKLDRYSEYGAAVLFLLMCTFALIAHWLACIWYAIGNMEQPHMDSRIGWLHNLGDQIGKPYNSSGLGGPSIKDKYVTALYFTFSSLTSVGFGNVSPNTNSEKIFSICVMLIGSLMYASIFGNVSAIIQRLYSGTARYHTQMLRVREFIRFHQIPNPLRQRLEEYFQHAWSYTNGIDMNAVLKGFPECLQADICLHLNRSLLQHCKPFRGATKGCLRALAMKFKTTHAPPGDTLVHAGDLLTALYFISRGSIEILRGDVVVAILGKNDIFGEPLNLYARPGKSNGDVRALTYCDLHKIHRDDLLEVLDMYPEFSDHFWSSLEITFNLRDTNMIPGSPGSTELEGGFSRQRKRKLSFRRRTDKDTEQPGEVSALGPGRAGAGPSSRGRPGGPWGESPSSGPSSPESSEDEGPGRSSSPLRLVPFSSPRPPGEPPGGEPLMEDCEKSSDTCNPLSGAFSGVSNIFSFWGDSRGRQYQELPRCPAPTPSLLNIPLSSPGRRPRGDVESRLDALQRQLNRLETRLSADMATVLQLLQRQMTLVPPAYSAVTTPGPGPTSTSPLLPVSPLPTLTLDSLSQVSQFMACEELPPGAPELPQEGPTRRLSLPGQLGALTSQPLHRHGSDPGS

[4] = Antiplatelet activity in human platelet rich plasma assessed as inhibition of ADP-induced aggregation preincubated for 1 min before 5-HT and ADP challenge measured after 3 mins by turbidimetry
[5] = target: T2, hERG (KCNH2); test: Inhibition of human ERG at 1 uM by patch clamp assay
[6] = Total clearance in Sprague-Dawley rat at 2 mg/kg, iv after 24 hrs by HPLC/MS/MS analysis; type: ADME, organism-based; design: dose 2 mg/kg, route intravenous; settings: in vivo
How it was run: (§2)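 Male rats fasted overnight before oral dosing; 10 mg/kg po and 2 mg/kg iv in 80% PEG400/20% phosphate buffered saline. Jugular vein blood was sampled at 0.25–21 h over 24 h, and heparin plasma was assayed by HPLC/MS/MS (MRM, positive electrospray, internal standard; LLOQ 1 ng/mL, ULOQ 2000 ng/mL). %F is taken relative to the 2 mg/kg iv dose. Mean of n = 3 animals.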

[7] = Bioavailability in Sprague-Dawley rat at 2 mg/kg, iv after 24 hrs by HPLC/MS/MS analysis; type: ADME, organism-based; settings: in vivo; how it was run: as §2
[8] = AUC (0 to last) in Sprague-Dawley rat at 10 mg/kg, po after 24 hrs by HPLC/MS/MS analysis; type: ADME, organism-based; design: time 0 - last, dose 10 mg/kg, route oral; settings: plasma; how it was run: as §2
[9] = Half life in Sprague-Dawley rat at 10 mg/kg, po by HPLC/MS/MS analysis; type: ADME, organism-based; design: dose 10 mg/kg, route oral; settings: in vivo; how it was run: as §2
[10] = Volume of distribution at steady state in Sprague-Dawley rat at 2 mg/kg, iv after 24 hrs by HPLC/MS/MS analysis; type: ADME, organism-based; design: dose 2 mg/kg, route intravenous; settings: in vivo, read-out: Vdss; how it was run: as §2
[11] = Cmax in Sprague-Dawley rat at 10 mg/kg, po after 24 hrs by HPLC/MS/MS assay; type: ADME, organism-based; design: dose 10 mg/kg, route oral; settings: in vivo; how it was run: as §2
[12] = target: Voltage-gated inwardly rectifying potassium channel KCNH2 (Homo sapiens, UniProt Q12809); test: Inhibition of human ERG by patch clamp assay
Voltage-gated inwardly rectifying potassium channel KCNH2, sequence (Q12809 whole entry): as above

Row | Compound | Ki [1] [nM] | Ki [2] [nM] | IC50 [4] [nM] | clearance [6] [mL/min/kg] | bioavailability [7] [%] | AUC(0-t) at 24 h [8] [ng·h/mL] | half-life [9] [h] | Vd [10] [L/kg] | Cmax [11] [ng/mL] | inhibition at 3 µM [3] [%] | inhibition at 1 µM [5] [%] | IC50 [12] [nM]
1 | COc1cccc(C(=O)Nc2ccc(OCCNCCO)c(-c3ccnn3C)c2)c1 | 5870 | 1.8 | 5.8 | – | – | – | – | – | – | 36 | – | –
2 | Cn1nccc1-c1cc(NC(=O)c2cccc(C(F)(F)F)c2)ccc1OCCN1CCC(F)(F)C1 | 9250 | 12 | 189 | – | – | – | – | – | – | 50 | – | –
3 | CC(=O)N1CCN(CCOc2ccc(NC(=O)c3cccc(F)c3)cc2-c2ccnn2C)CC1 | > 10000 | 15 | 40 | – | – | – | – | – | – | – | – | –
4 | Cn1nccc1-c1cc(NC(=O)c2cccc(F)c2)ccc1OCCN1CCOCC1 | > 10000 | 5.1 | 86 | – | – | – | – | – | – | 43 | – | –
5 | Cn1nccc1-c1cc(NC(=O)c2ccc(F)cc2)ccc1OCCN1CCOCC1 | > 10000 | 18 | 100 | – | – | – | – | – | – | – | – | –
6 | Cn1ncc(Cl)c1-c1cc(NC(=O)c2cccc(C(F)(F)F)c2)ccc1OCCN1CCNC(=O)C1 | > 10000 | 5.3 | 127 | – | – | – | – | – | – | 53 | – | –
7 | Cn1nccc1-c1cc(NC(=O)c2ccc(C(F)(F)F)cc2)ccc1OCCN1CCOCC1 | 5900 | 2.4 | 61 | – | – | – | – | – | – | – | 33 | –

Further lines, with some results ahead:

Row | Ki [1] [nM] | Ki [2] [nM] | IC50 [4] [nM] | clearance [6] [mL/min/kg] | bioavailability [7] [%] | AUC(0-t) at 24 h [8] [ng·h/mL] | half-life [9] [h] | Vd [10] [L/kg] | Cmax [11] [ng/mL] | Compound | inhibition at 3 µM [3] [%] | inhibition at 1 µM [5] [%] | IC50 [12] [nM]
8 | > 10000 | 28 | – | – | – | – | – | – | – | COc1cccc(C(=O)Nc2ccc(OCCN3CCN(S(C)(=O)=O)CC3)c(-c3ccnn3C)c2)c1 | 23 | – | –
9 | 3380 | 0.6 | 22 | – | – | – | – | – | – | Cn1ncc(Cl)c1-c1cc(NC(=O)c2cccc(F)c2)ccc1OCCN1CCOCC1 | 46 | – | –
10 | > 10000 | 4.1 | 29 | – | – | – | – | – | – | Cn1nccc1-c1cc(NC(=O)c2ccc(F)c(F)c2)ccc1OCCN1CCOCC1 | 56 | – | –
11 | > 10000 | 8.6 | 27 | 233 | 22 | 171 | 1.5 | 11.7 | 56 | Cn1nccc1-c1cc(NC(=O)c2ccc(F)cc2F)ccc1OCCN1CCOCC1 | – | 16 | 4100
